Paper PMC3970846 (Toxicology and applied pharmacology, 2013)
Converted amounts (≈) assume the structure as drawn.

Key:
2B35v1 [1] = biological target: T1, 2B35v1 (Neotoma lepida, UniProt J7EVA5); test: 7-BR O-debenzylation, reconstituted system; format: biochemical; details: substrate 7-BR; enzyme 2B35v1
T1 sequence (J7EVA5 22-491): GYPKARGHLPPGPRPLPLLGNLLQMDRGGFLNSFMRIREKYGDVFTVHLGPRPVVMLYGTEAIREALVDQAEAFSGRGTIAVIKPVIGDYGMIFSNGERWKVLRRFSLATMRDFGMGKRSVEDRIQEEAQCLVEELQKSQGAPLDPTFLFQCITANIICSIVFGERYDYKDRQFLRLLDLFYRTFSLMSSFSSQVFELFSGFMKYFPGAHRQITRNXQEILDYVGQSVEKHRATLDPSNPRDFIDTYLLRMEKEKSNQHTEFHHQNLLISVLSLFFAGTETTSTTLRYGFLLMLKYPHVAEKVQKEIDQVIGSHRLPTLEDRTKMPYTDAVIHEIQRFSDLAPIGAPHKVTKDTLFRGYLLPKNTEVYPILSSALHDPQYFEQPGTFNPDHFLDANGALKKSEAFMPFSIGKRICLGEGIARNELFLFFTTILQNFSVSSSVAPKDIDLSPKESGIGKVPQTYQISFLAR
How it was run: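 Same His4-tagged enzyme and purification, and same reconstituted system (P450:rat reductase:rat b5 1:4:2). 7-BR 0–10 μM in 50 mM HEPES pH 7.4, 15 mM MgCl2. NADPH 1 mM final started the reaction, 10 min at 37 °C, then methanol quench. Resorufin read at ex 550/em 580 nm, calibrated daily with 0–2 μM resorufin. Steady-state parameters from Michaelis-Menten regression.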

2B36v1 [2] = biological target: T2, 2B36v1 (Neotoma lepida, UniProt J7EWE5); test: 7-BR O-debenzylation, reconstituted system; format: biochemical
2B37v2 [3] = biological target: T3, 2B37v2 (Neotoma lepida, UniProt J9JD75); test: 7-BR O-debenzylation, reconstituted system; format: biochemical; details: enzyme 2B37v2
2B37v2 R262K [4] = biological target: T4, 2B37v2 R262K (Neotoma lepida, UniProt J9JD75, R262K, form not given); test: 7-BR O-debenzylation, reconstituted system; format: biochemical; details: enzyme 2B37v2 R262K
rat 2B1 [5] = biological target: rat 2B1 (Rattus norvegicus, UniProt P00176, E2A/G22K/H23K/K25S/N29K/P24T/R27K); test: 7-BR O-debenzylation, reconstituted system; format: biochemical; details: enzyme 2B1
2B37v1 K262R [6] = biological target: T5, 2B37v1 K262R (Neotoma lepida, UniProt J7EWE1, K262R, form not given); test: 7-BR O-debenzylation, reconstituted system; format: biochemical; details: enzyme 2B37v1 K262R
2B37v2 V480L [7] = biological target: T6, 2B37v2 V480L (Neotoma lepida, UniProt J9JD75, V480L, form not given); test: 7-BR O-debenzylation, reconstituted system; format: biochemical; details: enzyme 2B37v2 V480L
2B37v1 [8] = biological target: T7, 2B37v1 (Neotoma lepida, UniProt J7EWE1); test: 7-BR O-debenzylation, reconstituted system; format: biochemical; details: enzyme 2B37v1
2B37v2 V114I [9] = biological target: T8, 2B37v2 V114I (Neotoma lepida, UniProt J9JD75, V114I, form not given); test: 7-BR O-debenzylation, reconstituted system; format: biochemical; details: enzyme 2B37v2 V114I
[10] = Solubility limit in aqueous solutions; format: physicochemical
2B37v2 V114I [11] = biological target: T8, 2B37v2 V114I; test: 7-EFC O-deethylation, reconstituted system; format: biochemical; details: enzyme 2B37v2 V114I
2B37v2 [12] = biological target: T3, 2B37v2; test: 7-EFC O-deethylation, reconstituted system; format: biochemical
2B37v2 V480L [13] = biological target: T6, 2B37v2 V480L; test: 7-EFC O-deethylation, reconstituted system; format: biochemical; details: enzyme 2B37v2 V480L
2B37v2 V114I/V480L = 2B37v2 V114I/V480L (Neotoma lepida, UniProt J9JD75, V114I/V480L, form not given); test: 7-EFC O-deethylation, reconstituted system; format: biochemical; details: enzyme 2B37v2 V114I/V480L
2B37v1 K262R [14] = biological target: T5, 2B37v1 K262R; test: 7-EFC O-deethylation, reconstituted system; format: biochemical
2B35v1 [15] = biological target: T1, 2B35v1; test: 7-EFC O-deethylation, reconstituted system; format: biochemical; details: substrate 7-EFC; enzyme 2B35v1
How it was run: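 Enzyme with C-terminal His4 tag, expressed in TOPP3 cells and purified on Ni-NTA then CM-Sepharose. Reconstituted with rat NADPH-P450 reductase and rat cytochrome b5 (P450:reductase:b5 1:4:2). 7-EFC 0–150 μM in 50 mM HEPES pH 7.4, 15 mM MgCl2. Started with 1 mM NADPH, 10 min at 37 °C, quenched with ice-cold acetonitrile, diluted into 0.1 M Tris pH 9.0. 7-HFC read at ex 410/em 510 nm, calibrated daily with 0–2 μM HFC. Michaelis-Menten fit.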

2B36v1 [16] = biological target: T2, 2B36v1; test: 7-EFC O-deethylation, reconstituted system; format: biochemical; details: enzyme 2B36v1
2B37v1 [17] = biological target: T7, 2B37v1; test: 7-EFC O-deethylation, reconstituted system; format: biochemical
2B37v2 R262K [18] = biological target: T4, 2B37v2 R262K; test: 7-EFC O-deethylation, reconstituted system; format: biochemical
human 2B6 = details: ref Talakad et al., 2009; cited from earlier work
2B36v1 [19] = biological target: T2, 2B36v1; details: read-out: (+)-α-pinene spectral binding KS; enzyme 2B36v1; 25 °C
rat 2B1 [20] = biological target: T9, rat 2B1 (Rattus norvegicus, UniProt P00176, E2A/G22K/H23K/K25S/N29K/P24T/R27K); format: binding
T9 sequence (P00176 with tags, fused parts or gaps limits assumed): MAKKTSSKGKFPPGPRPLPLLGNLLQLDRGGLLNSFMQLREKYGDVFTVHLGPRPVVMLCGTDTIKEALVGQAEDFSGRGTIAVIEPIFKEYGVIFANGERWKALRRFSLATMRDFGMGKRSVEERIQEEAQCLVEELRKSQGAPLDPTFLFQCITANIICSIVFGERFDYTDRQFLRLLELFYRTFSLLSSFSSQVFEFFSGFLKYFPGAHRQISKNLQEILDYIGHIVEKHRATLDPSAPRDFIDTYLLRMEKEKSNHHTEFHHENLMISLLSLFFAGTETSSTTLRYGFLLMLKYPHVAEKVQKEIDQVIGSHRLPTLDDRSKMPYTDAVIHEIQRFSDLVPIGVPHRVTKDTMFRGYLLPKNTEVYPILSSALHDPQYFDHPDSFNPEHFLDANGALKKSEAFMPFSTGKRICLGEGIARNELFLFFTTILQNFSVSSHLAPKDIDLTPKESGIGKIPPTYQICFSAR

2B37v1 [21] = biological target: T7, 2B37v1; details: read-out: (+)-α-pinene spectral binding KS; enzyme 2B37v1; 25 °C
2B37v2 [22] = biological target: T3, 2B37v2; details: read-out: (+)-α-pinene spectral binding KS; enzyme 2B37v2; 25 °C
2B35v1 [23] = biological target: T1, 2B35v1; details: read-out: (+)-α-pinene spectral binding KS; enzyme 2B35v1; 25 °C
[24] = ref Sridhar et al., 2012; cited from earlier work
[25] = test system: CCOc1ccc2c(C(F)(F)F)cc(=O)oc2c1; test: 7-EFC O-deethylation, reconstituted system; format: biochemical, rat; details: other: enzyme 2B1; 37.0 °C
[26] = read-out: 7-BR O-debenzylation KM
[27] = read-out: 7-EFC O-deethylation KM

## O=c1ccc2nc3ccc(OCc4ccccc4)cc3oc-2c1 [7-BR, 7-benzyloxyresorufin]
2B35v1 [1]
  O-dealkylation products: not detected
2B36v1 [2]; 2B36v1 as fraction of 2B1
  efficiency for 7-BR O-debenzylation relative to 2B1: 1/40
2B36v1 [2]; enzyme 2B36v1
  7-BR O-debenzylation kcat: 0.10 ± 0.03 min^−^1
2B36v1 [2]; read-out: 7-BR O-debenzylation KM, enzyme 2B36v1
  Km: 1.7 ± 0.3 µM
2B37v2 [3]
  7-BR O-debenzylation kcat: 0.25 ± 0.06 min^−^1
2B37v2 [3]; [26]
  Km: 9.5 ± 0.5 µM
2B37v2 R262K [4]
  7-BR O-debenzylation kcat: 0.18 ± 0.05 min^−^1
2B37v2 R262K [4]; [26]
  Km: 9.2 ± 0.7 µM
Rat 2B1 [5]
  7-BR O-debenzylation kcat: ~ 4.5 min^−^1
2B37v1 K262R [6]
  7-BR O-debenzylation kcat: 0.15 ± 0.07 min^−^1
2B37v1 K262R [6]; [26]
  Km: 8.1 ± 0.7 µM
2B37v2 V480L [7]
  7-BR O-debenzylation kcat: 0.47 ± 0.08 min^−^1
2B37v2 V480L [7]; [26]
  Km: 4.5 ± 0.7 µM
2B37v1 [8]
  7-BR O-debenzylation kcat: 0.16 ± 0.04 min^−^1
2B37v1 [8]; [26]
  Km: 7.2 ± 0.6 µM
2B37v2 V114I [9]
  7-BR O-debenzylation kcat: 0.13 ± 0.01 min^−^1
2B37v2 V114I [9]; [26]
  Km: 5.7 ± 1 µM
[10]
  solubility: ~10 µM (≈ 3.03 µg/mL)

## CCOc1ccc2c(C(F)(F)F)cc(=O)oc2c1 [7-EFC, 7-ethoxy-4-(trifluoromethyl)coumarin]
2B37v2 V114I [11]
  7-EFC O-deethylation kcat: 6.3 ± 1.9 min^−^1
2B37v2 V114I [11]; [27]
  Km: 120 ± 2 µM
2B37v2 [12]; 2B37v2 vs 2B1
  kcat for 7-EFC-O-deethylation greater than that of 2B1: 2 fold
2B37v2 [12]; enzyme 2B37v2
  7-EFC O-deethylation kcat: 14.5 ± 8.3 min^−^1
2B37v2 [12]; read-out: 7-EFC O-deethylation KM, enzyme 2B37v2
  Km: 20 ± 4.2 µM
2B37v2 V480L [13]
  7-EFC O-deethylation kcat: 22.3 ± 2.0 min^−^1
2B37v2 V480L [13]; [27]
  Km: 23.9 ± 3.6 µM
2B37v2 V114I/V480L
  7-EFC O-deethylation kcat: 20.8 ± 2.8 min^−^1
2B37v2 V114I/V480L; [27]
  Km: 32.5 ± 4.4 µM
2B37v1 K262R [14]; 2B37v1 K262R vs 2B37v1
  decrease in 7-EFC kcat: ~ 45%
  reduction of 7-EFC catalytic efficiency: ~ 35%
2B37v1 K262R [14]; enzyme 2B37v1 K262R
  7-EFC O-deethylation kcat: 5.4 ± 0.2 min^−^1
2B37v1 K262R [14]; read-out: 7-EFC O-deethylation KM, enzyme 2B37v1 K262R
  Km: 19 ± 2.3 µM
2B35v1 [15]
  O-dealkylation products: not detected
2B36v1 [16]
  7-EFC O-deethylation kcat: 3.3 ± 1.0 min^−^1
2B36v1 [16]; [27]
  Km: 18.3 ± 7 µM
2B37v1 [17]; 2B37v1 vs 2B1
  7-EFC KM lower than 2B1: ~ 25%
  7-EFC catalytic efficiency higher than for 2B1: ~ 1.8 fold
  7-EFC kcat higher than that for 2B1: ~ 1.4 fold
  kcat for 7-EFC-O-deethylation greater than that of 2B1: ~ 50%
2B37v1 [17]; enzyme 2B37v1
  7-EFC O-deethylation kcat: 10.0 ± 0.3 min^−^1
2B37v1 [17]; read-out: 7-EFC O-deethylation KM, enzyme 2B37v1
  Km: 23.5 ± 2 µM
2B37v2 R262K [18]; 2B37v2 R262K vs 2B37v2
  decrease in 7-EFC catalytic efficiency: 85%
2B37v2 R262K [18]; enzyme 2B37v2 R262K
  7-EFC O-deethylation kcat: 2.0 ± 0.1 min^−^1
2B37v2 R262K [18]; read-out: 7-EFC O-deethylation KM, enzyme 2B37v2 R262K
  Km: 20.3 ± 2.8 µM

## COC(=O)[C@H](c1ccccc1Cl)N1CCc2sccc2C1 [clopidogrel]
Human 2B6
  KS: low micromolar
  maximal increase in HSP450 content upon binding: 2.6%

## CN[C@H]1CC[C@@H](c2ccc(Cl)c(Cl)c2)c2ccccc21 [sertraline]
Human 2B6
  maximal increase in HSP450 content upon binding: 0.8%

## Clc1ccccc1CN1CCc2sccc2C1 [ticlopidine]
Human 2B6
  KS: low micromolar
  maximal increase in HSP450 content upon binding: 2.3%

## (+)-α-pinene
2B36v1 [19]
  Kd: 0.58 ± 0.04 µM
Rat 2B1 [20]; maximum change in high-spin P450 content, enzyme 2B1
  (+)-α-pinene spectral binding %HSP450 Max Δ: 48.7 ± 1.3%
Rat 2B1 [20]; peak ~388 nm, trough ~420 nm, represented with 2B1, seen with each enzyme
  difference spectra type induced: Type I
Rat 2B1 [20]; read-out: (+)-α-pinene spectral binding KS, enzyme 2B1, 25 °C
  Kd: 0.87 ± 0.08 µM
2B37v1 [21]
  Kd: 9.33 ± 0.76 µM
2B37v2 [22]
  Kd: 0.91 ± 0.07 µM
2B35v1 [23]
  Kd: 1.27 ± 0.49 µM
[24]
  log P: 4.44

## rat 2B1 (Rattus norvegicus; E2A/G22K/H23K/K25S/N29K/P24T/R27K)
[25]
  Km: 32.4 ± 4.9 µM
  kcat: 0.115 ± 0.02 s⁻¹
  kcat/Km: 3500 M⁻¹ s⁻¹
